Screening data (PubChem BioAssay)
In the library only some 2.1% were active in any assay of this set; here they are far more common.
Scp1 inh: blocks human Scp-1 phosphatase activity. Q9GZU7. Recombinant Scp1, phosphopeptide, malachite green phosphate absorbance. inhibition, % at 20 µM. 340,000 compounds, 0.88% hits. AID 493091;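 active = inhibition above about 50% at 20 µM, limit read from the data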;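 note: plate controls were DMSO wells with enzyme for no effect and wells lacking enzyme for full effect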
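Test system: SCP-1 phosphatase catalytic domain, residues 76-261; measured by: colorimetric phosphate reagent with accelerator and stabiliser, absorbance at 630 nm; timing: enzyme reaction 45 min at room temperature, colour 5 min, stabilisation 30 min; also added: Phosphorylated 17-residue peptide substrate; compound dosing: one concentration, 20 µM, with 1.0% DMSO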
SUMO1-SIM PPI: SUMO1-SIM interaction modulation; SUMO1 binding to a labelled peptide, TR-FRET, 1 h; inhibition, % at 20 µM; 360,000 compounds, 0.33% hits; AID 602429; in the data active = inhibition above about 37%
STEP inh: blocks human striatal-enriched tyrosine phosphatase; P54829; recombinant STEP, OMFP fluorogenic substrate, fluorescence; inhibition, % at 20 µM; 360,000 compounds, 0.25% hits;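 active = inhibition at 20 µM, scaled per plate between control wells, above about 37%, limit read from the data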;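 note: 0% = DMSO with enzyme and substrate and 100% = substrate only without enzyme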
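Test system: STEP tyrosine phosphatase / Reagent: OMFP at 25 µM / Doses: 20 µM, 1% DMSO / Read-out: percent inhibition scaled to no-enzyme and uninhibited-enzyme controls, plate-pattern corrected / Detection: FITC-channel fluorescence of OMFP product / Medium: Bis-Tris buffer pH 6.0, 2.5 mM DTT, 0.005% Tween 20 / Schedule: 20 min at room temperature, dark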
LMPTP inh: LMPTP (human) inhibition | P24666 | AID 651560 | recombinant LMPTP-A, OMFP fluorogenic substrate, fluorescence intensity | 360,000 compounds, 0.22% hits | inhibition, % at 20 µM;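 active = compounds that cut the enzyme signal by at least half of the control window in the single-dose screen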;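 note: plate controls were DMSO wells with enzyme plus substrate for no effect and substrate without enzyme for full effect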
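Test system: LMPTP-A phosphatase enzyme; input: 0.625 nM LMPTP-A final; reagent: OMFP substrate, 400 µM final; compound dosing: 20 µM single dose, 3% DMSO; incubation: 50 min dark incubation at room temperature; measured by: endpoint fluorescence intensity from OMFP dephosphorylation; measure: % inhibition relative to no-enzyme and uninhibited control wells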
DNMT1 block: DNMT1 (human) enzyme inhibition; P26358; DNMT1 molecular beacon, Hinp1I cleavage, fluorescence; inhibition (reported as % activation of signal), % at 10 µM; 360,000 compounds, 0.83% hits; AID 588458; in the data active = inhibition above about 50%
Target sequence (P26358 504-1616 limits assumed): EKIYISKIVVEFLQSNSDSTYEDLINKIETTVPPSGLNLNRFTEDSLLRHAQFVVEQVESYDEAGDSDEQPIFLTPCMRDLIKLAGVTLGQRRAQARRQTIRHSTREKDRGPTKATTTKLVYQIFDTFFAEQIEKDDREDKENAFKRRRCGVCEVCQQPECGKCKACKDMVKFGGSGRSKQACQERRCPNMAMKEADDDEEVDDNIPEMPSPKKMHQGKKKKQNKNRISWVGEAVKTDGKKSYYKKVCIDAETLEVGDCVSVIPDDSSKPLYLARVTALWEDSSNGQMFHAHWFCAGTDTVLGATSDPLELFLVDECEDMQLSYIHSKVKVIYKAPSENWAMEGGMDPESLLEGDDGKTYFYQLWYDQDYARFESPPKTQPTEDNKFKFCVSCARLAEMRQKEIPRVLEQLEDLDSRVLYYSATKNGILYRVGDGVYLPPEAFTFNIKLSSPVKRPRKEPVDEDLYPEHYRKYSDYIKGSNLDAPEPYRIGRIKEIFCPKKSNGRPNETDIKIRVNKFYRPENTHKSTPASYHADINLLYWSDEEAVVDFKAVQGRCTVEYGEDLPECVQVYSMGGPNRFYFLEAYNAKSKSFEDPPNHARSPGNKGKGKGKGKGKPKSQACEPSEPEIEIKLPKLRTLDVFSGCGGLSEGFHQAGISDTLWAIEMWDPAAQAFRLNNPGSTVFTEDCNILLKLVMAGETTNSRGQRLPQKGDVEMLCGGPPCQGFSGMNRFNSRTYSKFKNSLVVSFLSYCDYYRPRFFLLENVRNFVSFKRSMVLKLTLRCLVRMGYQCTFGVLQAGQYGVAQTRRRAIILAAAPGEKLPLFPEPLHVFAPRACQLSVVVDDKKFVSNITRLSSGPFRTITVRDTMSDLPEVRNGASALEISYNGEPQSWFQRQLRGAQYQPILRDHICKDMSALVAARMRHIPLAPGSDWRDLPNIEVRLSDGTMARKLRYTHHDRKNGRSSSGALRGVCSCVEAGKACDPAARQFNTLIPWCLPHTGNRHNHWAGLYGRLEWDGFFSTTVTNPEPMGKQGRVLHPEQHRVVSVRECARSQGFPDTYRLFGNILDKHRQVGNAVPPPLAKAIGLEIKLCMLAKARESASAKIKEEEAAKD
GRK2 aptamer HTS: human GRK2 inhibition via aptamer displacement; P25098; bead flow cytometry, FAM-aptamer displacement from GRK2; inhibition of aptamer binding, % at 10 µM; 330,000 compounds, 0.59% hits;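 active = inhibition of aptamer binding above 40%, roughly 3 SD of noise, on plates passing a quality check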;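 note: median bead fluorescence of bound FAM aptamer so fluorescent compounds give negative values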
STEP conf: STEP (human) phosphatase inhibition, single concentration confirmation; inhibition, % at 20 µM; 520 compounds, 32% hits; recombinant STEP, OMFP fluorogenic substrate, fluorescence; shares compounds with STEP inh; AID 623866; call rule not given here;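 note: 0% = enzyme with substrate plus DMSO and 100% = substrate without enzyme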
Active calls of the source: *.

COc1cc(Cl)cc(/C=N\NC(=O)c2ccc3c(c2)OCO3)c1O was read as SUMO1-SIM PPI 23.7, STEP inh 51.6*, LMPTP inh 21.5, DNMT1 block 3.0 and STEP conf 84.0*.
CC(=O)Nc1ccc(S(=O)(=O)N2CCN(C(=O)c3ncoc3-c3ccc(C)cc3)CC2)cc1 was read as Scp1 inh 0.1, SUMO1-SIM PPI 1.1, STEP inh -0.6, LMPTP inh 0.2, DNMT1 block 1.9 and GRK2 aptamer HTS 0.0.
O=C(Nc1ccccc1Cl)O/N=C/c1ccncc1 was read as Scp1 inh 0.4, SUMO1-SIM PPI -1.2, STEP inh -0.6, LMPTP inh -1.4, DNMT1 block 2.3 and GRK2 aptamer HTS 0.0.
Screening O=C(NCCCn1ccnc1)C(Cc1ccccc1)N1C(=O)c2ccccc2C1=O (stereo not drawn) returned Scp1 inh 0.4, SUMO1-SIM PPI -6.9, STEP inh 48.3*, LMPTP inh -0.9, DNMT1 block 1.4, GRK2 aptamer HTS 2.0 and STEP conf 35.7*.
`O=C(Nc1ncccn1)c1ccc(C(F)(F)F)cc1` gave Scp1 inh -7.9, SUMO1-SIM PPI -2.4, STEP inh 7.4, LMPTP inh -1.9, DNMT1 block -1.4 and GRK2 aptamer HTS 3.0.
Screening COc1cc(Cl)ccc1NC(=S)N(CCCN1CCOCC1)Cc1cn(C)c2ccccc12 returned Scp1 inh -6.3, SUMO1-SIM PPI 2.8, STEP inh 90.7*, LMPTP inh -1.2, DNMT1 block -9.4, GRK2 aptamer HTS 1.0 and STEP conf 49.4*.
For CN1CCC(C)(C(=O)Nc2ccc3c(c2)OCCO3)C1 (stereo not drawn) the results were SUMO1-SIM PPI 2.0, STEP inh 0.1, LMPTP inh 0.7 and DNMT1 block 2.7.
Screening Cc1c(CC(=O)O)c(=O)oc2c(C)c(OCc3c(F)cccc3Cl)ccc12 returned Scp1 inh -22.6, SUMO1-SIM PPI 13.1, STEP inh 4.9, LMPTP inh 0.0, DNMT1 block 0.6 and GRK2 aptamer HTS 2.0.
COc1ccc(/C=N/NC(=O)c2ccccc2O)cc1Cn1cc([N+](=O)[O-])cn1 was read as Scp1 inh -7.4, SUMO1-SIM PPI -13.2, STEP inh -2.6, LMPTP inh 2.1, DNMT1 block 1.0 and GRK2 aptamer HTS 1.0.
For CCOC(=O)c1cc(-c2ccc(N3CCOCC3)cc2)nn1-c1ccccc1 the results were Scp1 inh -4.6, SUMO1-SIM PPI -0.4, STEP inh 1.2, LMPTP inh 0.3, DNMT1 block -2.7 and GRK2 aptamer HTS 0.0.
NCCCCCc1nnc(SCc2ccc(Cl)c(Cl)c2)o1 was read as Scp1 inh -4.0, SUMO1-SIM PPI -1.2, STEP inh -0.7, LMPTP inh -0.5, DNMT1 block -5.3 and GRK2 aptamer HTS 0.0.
Screening S=C(NCCCN1CCOCC1)Nc1cccc(-c2nnc3n2CCCCC3)c1 returned Scp1 inh -0.8, SUMO1-SIM PPI 2.4, STEP inh 41.9*, LMPTP inh -0.1, DNMT1 block 12.1, GRK2 aptamer HTS 4.0 and STEP conf 23.2.
O=C(Cc1ccccc1)NNC(=O)c1ccc(NC(=O)c2ccccc2)cc1 was read as Scp1 inh 33.1, SUMO1-SIM PPI -6.9, STEP inh 23.8, LMPTP inh 36.3, DNMT1 block 0.4 and GRK2 aptamer HTS 0.0.
CNC(=O)COC(=O)c1c2c(nc3ccccc13)CCC2 was read as Scp1 inh 21.5, SUMO1-SIM PPI -2.2, STEP inh -0.4, LMPTP inh -0.4, DNMT1 block -3.6 and GRK2 aptamer HTS 7.0.
For Cc1ccc(-c2nc3ncccc3o2)cc1NC(=O)CC(C)C the results were Scp1 inh 3.0, SUMO1-SIM PPI 3.2, STEP inh 84.9*, LMPTP inh 12.6, DNMT1 block 2.4, GRK2 aptamer HTS 0.0 and STEP conf 9.9*.
Screening COc1cc(C(=S)N2CCCCC2)ccc1O returned Scp1 inh 0.3, SUMO1-SIM PPI 5.7, STEP inh 98.4*, LMPTP inh 0.3, DNMT1 block 7.5, GRK2 aptamer HTS 2.0 and STEP conf 74.9*.
